{
  "source": "paper PMC2858063",
  "about": "(Steroids, 2010)",
  "key": {"hu-mPRα [1]": {"target": "T1, hu-mPRα (Homo sapiens, UniProt Q86WK9)", "T1 sequence (Q86WK9 1-346)": "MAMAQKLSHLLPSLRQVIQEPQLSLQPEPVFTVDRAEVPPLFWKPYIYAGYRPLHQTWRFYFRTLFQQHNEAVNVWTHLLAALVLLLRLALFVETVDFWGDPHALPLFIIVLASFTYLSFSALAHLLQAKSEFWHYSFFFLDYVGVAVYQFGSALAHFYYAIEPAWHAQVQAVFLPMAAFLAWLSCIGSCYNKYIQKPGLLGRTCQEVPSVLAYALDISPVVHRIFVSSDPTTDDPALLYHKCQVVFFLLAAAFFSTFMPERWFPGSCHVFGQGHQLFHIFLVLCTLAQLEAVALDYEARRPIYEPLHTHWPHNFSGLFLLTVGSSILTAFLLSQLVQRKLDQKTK", "experiment": "hu-mPRα steroid binding assay", "settings": "for RBA (Relative Binding Affinity): compared with progesterone (=100), human mPRα; for binding to hu-mPRα (in words): this study, Fig. 1, Table 1"}, "human nPR [2]": {"target": "T2, human nPR (Homo sapiens, UniProt P06401)", "T2 sequence (P06401 679-933 limits assumed)": "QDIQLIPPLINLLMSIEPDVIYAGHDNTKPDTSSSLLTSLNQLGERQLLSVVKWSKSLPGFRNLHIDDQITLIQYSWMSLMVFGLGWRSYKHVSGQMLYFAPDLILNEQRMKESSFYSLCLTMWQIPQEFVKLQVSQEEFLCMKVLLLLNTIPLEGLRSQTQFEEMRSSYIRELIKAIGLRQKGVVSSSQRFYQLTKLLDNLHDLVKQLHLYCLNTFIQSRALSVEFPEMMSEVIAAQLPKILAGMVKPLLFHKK", "experiment": "nPR steroid binding assay", "settings": "that of progesterone"}, "hu-mPRα [3]": {"target": "T1, hu-mPRα", "experiment": "MAPK activation assay", "assay_type": "cell-based", "settings": "100 nM, 10 min, mPRα-transfected MDA-MB-231 cells", "procedure,_shortened": "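Control and mPRα-transfected MDA-MB-231 cells were serum-starved 5–6 days, then treated 10 min with progestins (100 nM; 1–100 nM for concentration-response), with EGF as positive control. Lysis was in RIPA buffer plus protease inhibitors. Lysate (10 μg/lane, non-reducing) ran on duplicate SDS gels, was blotted, and was probed for total or phospho-p42/44 with rabbit monoclonals, then HRP anti-rabbit 1 h. Detection was by chemiluminescence on film. Runs were repeated 3–4 times, with statistics versus vehicle.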"}, "human PR-B": {"target": "T3, human PR-B (Homo sapiens, UniProt P06401)", "T3 sequence (P06401 1-933)": "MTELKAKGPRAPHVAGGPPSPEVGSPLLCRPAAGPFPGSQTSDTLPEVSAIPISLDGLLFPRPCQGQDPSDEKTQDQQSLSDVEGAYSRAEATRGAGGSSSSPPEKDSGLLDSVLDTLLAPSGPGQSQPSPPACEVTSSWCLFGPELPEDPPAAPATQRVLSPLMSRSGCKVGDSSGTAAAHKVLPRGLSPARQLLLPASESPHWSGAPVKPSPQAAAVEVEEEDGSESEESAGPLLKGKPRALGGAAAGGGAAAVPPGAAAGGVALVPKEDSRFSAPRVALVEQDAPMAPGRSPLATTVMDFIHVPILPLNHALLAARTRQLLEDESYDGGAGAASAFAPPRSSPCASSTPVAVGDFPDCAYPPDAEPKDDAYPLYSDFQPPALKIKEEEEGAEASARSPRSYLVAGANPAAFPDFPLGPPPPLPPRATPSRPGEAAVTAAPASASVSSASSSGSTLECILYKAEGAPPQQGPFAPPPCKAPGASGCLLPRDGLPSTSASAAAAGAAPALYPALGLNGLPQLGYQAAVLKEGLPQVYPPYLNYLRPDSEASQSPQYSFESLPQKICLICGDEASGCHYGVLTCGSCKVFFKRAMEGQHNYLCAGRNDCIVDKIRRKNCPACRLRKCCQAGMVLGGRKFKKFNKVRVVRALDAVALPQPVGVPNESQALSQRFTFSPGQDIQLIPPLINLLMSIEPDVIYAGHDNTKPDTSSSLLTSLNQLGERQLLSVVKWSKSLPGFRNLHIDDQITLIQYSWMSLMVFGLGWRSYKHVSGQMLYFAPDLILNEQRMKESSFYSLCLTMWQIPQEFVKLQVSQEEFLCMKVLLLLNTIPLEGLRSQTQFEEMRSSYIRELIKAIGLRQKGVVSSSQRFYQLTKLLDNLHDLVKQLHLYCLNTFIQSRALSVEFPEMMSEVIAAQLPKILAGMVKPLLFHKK", "experiment": "nPR luciferase reporter assay", "assay_type": "cell-based", "settings": "for nPR antagonist activity: 20 and 100 nM in the presence of 5 nM progesterone", "procedure,_shortened": "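MCF-7 cells in phenol red-free DMEM were co-transfected with human PR-B vector (0.25 μg), MMTV-luciferase reporter (0.6 μg) and Renilla pRL-TK (0.5 μg). […] Cells grew overnight to 90% confluence. Dual-luciferase readings were taken, 10 s each. Firefly/Renilla ratio was reported, in triplicate.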"}, "female rabbits": {"system": "female rabbits", "settings": "s.c.; cited from earlier work"}, "hu-mPRα [4]": {"target": "T1, hu-mPRα", "settings": "earlier series, cited from earlier work"}, "human nPR [5]": {"target": "T2, human nPR", "settings": "cited from earlier work; for pIC50 (mean): 50% displacement of [3H] Org 2058, extracted from log RBA; for logRBA: RBA (%) compared with that of Org 2058 (=100%)"}},
  "note": "Entries after “also recorded” stand apart in the source; their conditions may differ. Where two headings read alike, the source gives them in different places.",
  "data": [
    {"compound": "18a-methylprogesterone [18a-Methylprogesterone (Org OE 64-0)]", "values": [
      {"measurement": "RBA (Relative Binding Affinity)", "setting": "hu-mPRα [1]", "result": 2009, "unit": "%"},
      {"measurement": "binding to hu-mPRα (in words)", "setting": "hu-mPRα [1]", "result": "affinities higher than that of progesterone"},
      {"measurement": "relative binding affinity for nPR", "setting": "human nPR [2]", "result": 20.8, "unit": "%"},
      {"measurement": "MAPK activation (phosphorylation of ERK)", "setting": "hu-mPRα [3]", "result": "mPRα agonists"}
    ]},
    {"compound": "19a-methylprogesterone [19a-Methylprogesterone (Org OD 13-0)]", "values": [
      {"measurement": "RBA (Relative Binding Affinity)", "setting": "hu-mPRα [1]", "result": 92.7, "unit": "%"},
      {"measurement": "binding to hu-mPRα (in words)", "setting": "hu-mPRα [1]", "result": "relatively high affinity"},
      {"measurement": "relative binding affinity for nPR", "setting": "human nPR [2]", "result": 2.3, "unit": "%"},
      {"measurement": "nPR antagonist activity", "setting": "human PR-B", "result": "weak antagonist activity"},
      {"measurement": "MAPK activation (phosphorylation of ERK)", "setting": "hu-mPRα [3]", "result": "mPRα agonists"}
    ]},
    {"compound": "C=C[C@]12CCC(=O)C=C1CC[C@H]1[C@@H]3CC[C@H](C(C)=O)[C@@]3(C)CC[C@@H]12", "note": "[10-ethenyl-19-norprogesterone]", "values": [
      {"measurement": "RBA (Relative Binding Affinity)", "setting": "hu-mPRα [1]", "result": 257.7, "unit": "%"},
      {"measurement": "binding to hu-mPRα (in words)", "setting": "hu-mPRα [1]", "result": "affinities higher than that of progesterone"},
      {"measurement": "relative binding affinity for nPR", "setting": "human nPR [2]", "result": 12.9, "unit": "%"},
      {"measurement": "nPR antagonist activity", "setting": "human PR-B", "result": "weak antagonist activity"},
      {"measurement": "MAPK activation (phosphorylation of ERK)", "setting": "hu-mPRα [3]", "result": "mPRα agonists"}
    ]},
    {"compound": "CC[C@H]1CC[C@H]2[C@@H]3CCC4=CC(=O)CC[C@]4(C)[C@H]3CC[C@]12C(C)=O", "note": "[13-Acetyl-18-norpregn-4-en-3-one]", "values": [
      {"measurement": "RBA (Relative Binding Affinity)", "setting": "hu-mPRα [1]", "result": "<1", "unit": "%"},
      {"measurement": "binding to hu-mPRα (in words)", "setting": "hu-mPRα [1]", "result": "lost all affinity"},
      {"measurement": "progestational activity in comparison with progesterone", "setting": "female rabbits", "result": "1/4"}
    ]},
    {"compound": "CC(=O)[C@H]1CC[C@H]2[C@@H]3CCC4=CC(=O)CC[C@]4(C)[C@H]3CC[C@]12C(C)=O", "note": "[13-Acetyl-18-norprogesterone]", "values": [
      {"measurement": "RBA (Relative Binding Affinity)", "setting": "hu-mPRα [1]", "result": 49.9, "unit": "%"},
      {"measurement": "binding to hu-mPRα (in words)", "setting": "hu-mPRα [1]", "result": "low binding affinities"},
      {"measurement": "progestational activity in comparison with progesterone", "setting": "female rabbits", "result": "1/3"}
    ]},
    {"compound": "C=C[C@]12CC[C@H]3[C@@H](CCC4=CC(=O)CC[C@@]43C)[C@@H]1CC[C@@H]2C(C)=O", "note": "[13-ethenyl-18-norprogesterone]", "values": [
      {"measurement": "RBA (Relative Binding Affinity)", "setting": "hu-mPRα [1]", "result": 168.2, "unit": "%"},
      {"measurement": "binding to hu-mPRα (in words)", "setting": "hu-mPRα [1]", "result": "affinities higher than that of progesterone"},
      {"measurement": "nPR agonist activity", "setting": "human PR-B; PR-B and PRE-luciferase reporter in MCF-7 cells, 50 nM (19-CH2P4 also 1–50 nM)", "result": "showed nPR agonist activity"},
      {"measurement": "MAPK activation (phosphorylation of ERK)", "setting": "hu-mPRα [3]", "result": "mPRα agonists"}
    ]},
    {"compound": "CCC(=O)[C@@]1(C)CC[C@H]2[C@@H]3CCC4=CC(=O)CCC4=C3CC[C@@]21C", "note": "[Promegestone]", "values": [
      {"measurement": "binding to hu-mPRα (in words)", "setting": "hu-mPRα [4]; listed as R5020", "result": "little or no affinity; also recorded: poor binding affinities"},
      {"measurement": "pIC50 (mean)", "setting": "human nPR [5]", "result": 8.90},
      {"measurement": "logRBA", "setting": "human nPR [5]", "result": 2.18}
    ]},
    {"compound": "C[C@]12CC[C@H]3[C@@H](CCC4=CC(=O)CC[C@@]43C)[C@@H]1CC[C@@H]2O", "note": "[Testosterone]", "values": [
      {"measurement": "RBA for hu-mPRα", "setting": "hu-mPRα [4]; progesterone = 100 %", "result": 22.4, "unit": "%"},
      {"measurement": "pIC50 (mean)", "setting": "human nPR [5]", "result": 6.02},
      {"measurement": "logRBA", "setting": "human nPR [5]", "result": "−0.70"}
    ]}
  ]
}
